{
  "source": "ChEMBL document CHEMBL4396947",
  "about": "“Synthesis and characterization of novel isoform-selective IP6K1 inhibitors” (Bioorg Med Chem Lett, 2019)",
  "key": {"[1]": {"molecular_target": "Mitogen-activated protein kinase kinase kinase 9 (Homo sapiens) (UniProt P80192)", "sequence (P80192 whole entry, looked up, the tested form may be a part)": "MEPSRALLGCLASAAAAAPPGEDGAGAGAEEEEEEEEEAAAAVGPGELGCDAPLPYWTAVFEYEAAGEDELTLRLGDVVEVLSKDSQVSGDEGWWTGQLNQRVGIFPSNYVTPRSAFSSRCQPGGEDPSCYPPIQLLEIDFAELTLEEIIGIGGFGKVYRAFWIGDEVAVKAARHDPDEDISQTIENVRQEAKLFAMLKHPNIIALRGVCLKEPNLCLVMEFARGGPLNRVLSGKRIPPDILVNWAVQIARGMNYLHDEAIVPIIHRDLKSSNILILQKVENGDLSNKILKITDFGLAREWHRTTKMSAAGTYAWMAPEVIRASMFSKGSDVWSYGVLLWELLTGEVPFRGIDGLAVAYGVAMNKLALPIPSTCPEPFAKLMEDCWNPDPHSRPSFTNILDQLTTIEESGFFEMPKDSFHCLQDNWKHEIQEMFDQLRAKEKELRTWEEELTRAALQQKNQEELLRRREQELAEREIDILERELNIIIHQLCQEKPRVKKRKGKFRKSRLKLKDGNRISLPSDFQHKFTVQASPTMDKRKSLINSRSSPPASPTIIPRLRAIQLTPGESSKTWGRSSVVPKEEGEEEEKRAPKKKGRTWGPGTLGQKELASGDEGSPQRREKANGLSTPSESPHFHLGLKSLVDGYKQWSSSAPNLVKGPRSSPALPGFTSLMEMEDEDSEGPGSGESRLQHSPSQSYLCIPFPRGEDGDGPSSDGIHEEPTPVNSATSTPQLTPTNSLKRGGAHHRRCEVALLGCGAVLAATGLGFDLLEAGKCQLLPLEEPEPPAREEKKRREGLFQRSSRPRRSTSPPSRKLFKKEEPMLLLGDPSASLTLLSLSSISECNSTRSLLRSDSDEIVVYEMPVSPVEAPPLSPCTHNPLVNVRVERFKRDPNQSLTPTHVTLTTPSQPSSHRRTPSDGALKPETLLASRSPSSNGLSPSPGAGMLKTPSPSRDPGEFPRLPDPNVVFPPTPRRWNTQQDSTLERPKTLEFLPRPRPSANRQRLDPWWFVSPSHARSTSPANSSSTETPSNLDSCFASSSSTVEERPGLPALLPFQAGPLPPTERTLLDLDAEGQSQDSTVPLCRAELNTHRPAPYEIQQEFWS", "assay": "Inhibition of recombinant human MLK1 (134 to 414 residues) assessed as residual activity at 10 uM using casein as substrate incubated for 40 mins in presence of [gamma-33P]ATP at Km concentration by radiometric assay relative to control"}, "[2]": {"molecular_target": "Calcium/calmodulin-dependent protein kinase type 1 (Homo sapiens) (UniProt Q14012)", "sequence (Q14012 whole entry, looked up)": "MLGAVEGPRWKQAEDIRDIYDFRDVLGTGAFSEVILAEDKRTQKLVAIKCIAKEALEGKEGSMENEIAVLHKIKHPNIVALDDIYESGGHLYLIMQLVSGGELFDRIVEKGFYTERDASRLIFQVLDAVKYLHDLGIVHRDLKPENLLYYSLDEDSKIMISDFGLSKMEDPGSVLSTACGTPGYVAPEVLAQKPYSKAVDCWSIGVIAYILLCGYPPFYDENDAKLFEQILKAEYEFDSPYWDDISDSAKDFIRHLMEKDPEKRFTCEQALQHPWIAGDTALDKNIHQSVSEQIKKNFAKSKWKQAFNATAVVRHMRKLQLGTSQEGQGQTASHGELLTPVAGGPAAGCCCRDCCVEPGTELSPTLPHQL", "assay": "Inhibition of human full length recombinant CAMKI assessed as residual activity at 10 uM using KKLRRTLSFAEPG as substrate incubated for 40 mins in presence of [gamma-33P]ATP at Km concentration by radiometric assay relative to control"}, "[3]": {"test_system": "Eukaryotic elongation factor 2 kinase (Homo sapiens), O00418 [H23R]", "sequence (O00418 whole entry H23R)": "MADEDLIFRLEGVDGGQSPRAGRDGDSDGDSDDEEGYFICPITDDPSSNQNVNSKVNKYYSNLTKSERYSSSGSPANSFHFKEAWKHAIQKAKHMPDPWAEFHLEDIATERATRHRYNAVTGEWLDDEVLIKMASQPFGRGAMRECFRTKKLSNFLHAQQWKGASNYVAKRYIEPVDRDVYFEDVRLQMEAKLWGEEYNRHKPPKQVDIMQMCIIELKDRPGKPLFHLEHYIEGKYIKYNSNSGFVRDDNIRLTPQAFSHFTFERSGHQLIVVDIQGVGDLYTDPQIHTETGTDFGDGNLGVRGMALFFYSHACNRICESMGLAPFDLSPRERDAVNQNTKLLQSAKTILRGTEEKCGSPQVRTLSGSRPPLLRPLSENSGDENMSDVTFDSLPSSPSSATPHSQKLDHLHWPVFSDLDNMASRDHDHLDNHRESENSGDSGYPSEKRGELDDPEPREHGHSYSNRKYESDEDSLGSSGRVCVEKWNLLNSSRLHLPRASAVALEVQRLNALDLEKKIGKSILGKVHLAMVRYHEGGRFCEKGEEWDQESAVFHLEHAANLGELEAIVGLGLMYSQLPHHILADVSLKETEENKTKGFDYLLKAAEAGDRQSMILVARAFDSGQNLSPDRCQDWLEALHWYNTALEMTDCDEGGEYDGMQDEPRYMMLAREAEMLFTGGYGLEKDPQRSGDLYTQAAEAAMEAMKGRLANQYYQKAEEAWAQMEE", "assay": "Inhibition of recombinant human eEF2K H23R mutant (2 to end residues) assessed as residual activity at 10 uM using RKKFGESEKTKTK as substrate incubated for 40 mins in presence of [gamma-33P]ATP at Km concentration by radiometric assay relative to control"}, "[4]": {"molecular_target": "Inositol hexakisphosphate kinase 1 (Homo sapiens, UniProt Q92551)", "sequence (Q92551 whole entry, looked up)": "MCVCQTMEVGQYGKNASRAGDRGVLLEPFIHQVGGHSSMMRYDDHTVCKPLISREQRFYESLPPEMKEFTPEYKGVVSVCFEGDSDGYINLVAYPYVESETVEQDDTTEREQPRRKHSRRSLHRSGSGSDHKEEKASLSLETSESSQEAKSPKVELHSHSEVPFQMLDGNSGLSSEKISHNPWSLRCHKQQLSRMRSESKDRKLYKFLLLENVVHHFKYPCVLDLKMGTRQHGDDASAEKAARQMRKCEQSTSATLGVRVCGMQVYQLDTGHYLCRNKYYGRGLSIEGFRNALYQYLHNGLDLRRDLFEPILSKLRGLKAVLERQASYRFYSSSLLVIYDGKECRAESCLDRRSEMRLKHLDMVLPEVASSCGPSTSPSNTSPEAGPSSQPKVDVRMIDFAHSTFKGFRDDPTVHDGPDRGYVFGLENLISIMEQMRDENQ", "assay": "Binding affinity to IP6K1 (unknown origin) assessed as change in melting temperature at 11.1 uM by SYPRO orange dye based assay"}, "[5]": {"molecular_target": "Tyrosine-protein kinase ABL1 (Homo sapiens) (UniProt P00519)", "sequence (P00519 whole entry)": "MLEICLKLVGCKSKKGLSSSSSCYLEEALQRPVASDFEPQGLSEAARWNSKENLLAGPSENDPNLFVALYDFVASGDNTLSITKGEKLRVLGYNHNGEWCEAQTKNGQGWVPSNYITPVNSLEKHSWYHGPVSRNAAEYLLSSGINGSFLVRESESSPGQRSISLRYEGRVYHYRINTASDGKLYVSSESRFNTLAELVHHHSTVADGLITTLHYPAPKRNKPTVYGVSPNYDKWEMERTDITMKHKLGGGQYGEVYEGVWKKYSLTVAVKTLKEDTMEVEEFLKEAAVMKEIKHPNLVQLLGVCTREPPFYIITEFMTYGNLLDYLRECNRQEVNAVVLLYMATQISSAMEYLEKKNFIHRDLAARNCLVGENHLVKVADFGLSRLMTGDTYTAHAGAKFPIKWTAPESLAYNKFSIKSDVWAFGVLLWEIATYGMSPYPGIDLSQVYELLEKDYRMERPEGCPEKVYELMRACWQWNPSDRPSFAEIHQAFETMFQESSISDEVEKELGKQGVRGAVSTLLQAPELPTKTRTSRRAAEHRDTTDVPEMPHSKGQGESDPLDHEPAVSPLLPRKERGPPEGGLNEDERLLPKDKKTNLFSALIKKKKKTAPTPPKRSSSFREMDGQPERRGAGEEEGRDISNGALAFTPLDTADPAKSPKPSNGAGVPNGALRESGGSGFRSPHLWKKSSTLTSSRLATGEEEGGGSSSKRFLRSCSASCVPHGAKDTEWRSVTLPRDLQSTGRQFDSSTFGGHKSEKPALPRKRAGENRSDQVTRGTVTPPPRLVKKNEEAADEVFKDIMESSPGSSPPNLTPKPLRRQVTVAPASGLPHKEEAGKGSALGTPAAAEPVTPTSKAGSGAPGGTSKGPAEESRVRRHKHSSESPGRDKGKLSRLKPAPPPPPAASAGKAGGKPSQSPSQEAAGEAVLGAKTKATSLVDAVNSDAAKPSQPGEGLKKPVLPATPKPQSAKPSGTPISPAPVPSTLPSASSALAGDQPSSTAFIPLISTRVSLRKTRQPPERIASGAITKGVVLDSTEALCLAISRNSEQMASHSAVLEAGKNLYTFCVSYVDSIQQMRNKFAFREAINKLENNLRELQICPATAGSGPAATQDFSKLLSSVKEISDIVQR", "assay": "Inhibition of human recombinant ABL (27 to end residues) assessed as residual activity at 10 uM using EAIYAAPFAKKK as substrate incubated for 40 mins in presence of [gamma-33P]ATP at Km concentration by radiometric assay relative to control"}, "[6]": {"molecular_target": "Inositol hexakisphosphate kinase 2 (Homo sapiens, UniProt Q9UHH9)", "sequence (Q9UHH9 whole entry)": "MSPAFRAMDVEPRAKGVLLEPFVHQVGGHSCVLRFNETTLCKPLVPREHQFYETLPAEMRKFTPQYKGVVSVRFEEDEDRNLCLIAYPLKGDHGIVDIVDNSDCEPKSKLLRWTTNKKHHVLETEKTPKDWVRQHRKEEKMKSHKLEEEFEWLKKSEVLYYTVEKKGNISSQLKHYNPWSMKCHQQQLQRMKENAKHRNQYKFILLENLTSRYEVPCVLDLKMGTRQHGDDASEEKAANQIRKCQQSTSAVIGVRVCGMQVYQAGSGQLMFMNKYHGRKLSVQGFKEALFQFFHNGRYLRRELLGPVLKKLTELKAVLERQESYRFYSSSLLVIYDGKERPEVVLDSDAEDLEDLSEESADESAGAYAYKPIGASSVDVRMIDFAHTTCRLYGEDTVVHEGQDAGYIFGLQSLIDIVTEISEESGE", "assay": "Inhibition of IP6K2 (unknown origin) incubated for 30 mins using IP6 as substrate in presence of ATP by ADP-Glo reagent based luminescence assay", "procedure,_shortened": "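Luminescent ADP-Glo Max format adapted for IP6K, with purified enzyme and ATP at 1 mM, which is consumed as the kinase reaction proceeds. IC50 taken from the resulting inhibition data.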"}, "[7]": {"molecular_target": "Serine/threonine-protein kinase PLK3 (Homo sapiens) (UniProt Q9H4B4)", "sequence (Q9H4B4 whole entry, looked up, the tested form may be a part)": "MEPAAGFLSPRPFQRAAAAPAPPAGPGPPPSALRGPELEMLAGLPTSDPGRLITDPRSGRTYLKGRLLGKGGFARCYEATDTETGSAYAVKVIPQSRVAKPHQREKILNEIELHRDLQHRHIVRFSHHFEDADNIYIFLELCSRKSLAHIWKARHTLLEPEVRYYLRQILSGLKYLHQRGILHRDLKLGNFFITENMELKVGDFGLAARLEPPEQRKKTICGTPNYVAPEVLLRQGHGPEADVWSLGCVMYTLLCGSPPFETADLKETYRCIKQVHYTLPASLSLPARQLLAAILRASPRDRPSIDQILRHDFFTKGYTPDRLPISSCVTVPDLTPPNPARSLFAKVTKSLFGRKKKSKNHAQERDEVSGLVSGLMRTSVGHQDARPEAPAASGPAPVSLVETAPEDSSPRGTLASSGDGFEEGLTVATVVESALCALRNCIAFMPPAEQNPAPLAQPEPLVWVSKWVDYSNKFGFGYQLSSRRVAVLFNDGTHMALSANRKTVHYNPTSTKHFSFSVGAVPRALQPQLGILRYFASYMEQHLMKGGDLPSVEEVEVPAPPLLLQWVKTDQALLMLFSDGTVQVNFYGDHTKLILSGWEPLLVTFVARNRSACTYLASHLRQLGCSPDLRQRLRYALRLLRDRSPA", "assay": "Inhibition of recombinant human Plk3 (19 to 301 residues) assessed as residual activity at 10 uM using casein as substrate incubated for 40 mins in presence of [gamma-33P]ATP at Km concentration by radiometric assay relative to control"}},
  "data": [
    {"compound": "COc1ccc2c(CCNc3nc(NCc4ccc(=O)[nH]c4)c4nc[nH]c4n3)c[nH]c2c1", "values": [
      {"measurement": "Activity", "setting": "[1]", "value": 24, "unit": "%"},
      {"measurement": "Activity", "setting": "[2]", "value": 77, "unit": "%"},
      {"measurement": "Activity", "setting": "[3]", "value": 46, "unit": "%"},
      {"measurement": "ΔTm", "setting": "[4]", "value": 5.5, "unit": "°C"},
      {"measurement": "Activity", "setting": "[5]", "value": 90, "unit": "%"},
      {"measurement": "IC50", "setting": "[6]", "value": 20, "unit": "µM"},
      {"measurement": "Activity", "setting": "[7]", "value": 109, "unit": "%"}
    ]}
  ]
}
